Results on 21 compounds are retold here after ChEMBL document CHEMBL5230163, “Design, synthesis and antibacterial evaluation of a novel class of tetrahydrobenzothiophene derivatives” (2023).

Usually MIC stands for the smallest concentration in the dilution series that meets the test's criterion for growth inhibition.

In experiment [1] the test system is Salmonella. Description: Antibacterial activity against Salmonella ATCC 12022 assessed as inhibition of bacterial growth by standard broth microdilution method. The experiment is classed as functional. The essentials:
(§1)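 Broth microdilution in 96-well plates. Overnight culture (5 μl) moved into 5 ml fresh medium and grown to log phase, then diluted to 2 × 10^6 CFU ml−1. Each well received 100 μl cell suspension plus 100 μl of compound at various concentrations (200 μl final). Read-out was MIC. Run three times.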
(In general: In broth dilution the organism is exposed to a series of concentrations in liquid medium.)

Experiment [2] concerns Pseudomonas aeruginosa. Description: Antibacterial activity against Pseudomonas aeruginosa ATCC 27853 assessed as inhibition of bacterial growth by standard broth microdilution method. The experiment is classed as functional. The essentials: as §1
In the next experiment the test system is Staphylococcus aureus. Description: Antibacterial activity against Staphylococcus aureus ATCC 25923 assessed as inhibition of bacterial growth by standard broth microdilution method. The experiment is classed as functional. The essentials: as §1
The next experiment concerns Escherichia coli. Description: Antibacterial activity against Escherichia coli ATCC 25922 assessed as inhibition of bacterial growth by standard broth microdilution method. It is filed as functional. The essentials: as §1
Experiment [3] relates to Pseudomonas aeruginosa. Description: Bacteriostatic activity against Pseudomonas aeruginosa ATCC 27853 at 1X to 4XMIC measured after 2 to 24 hrs by time-kill assay. It is filed as functional, organism-based. The settings on record: time 2-24 hrs.
For experiment [4], the system named is Pseudomonas aeruginosa. Description: Antibacterial activity against Pseudomonas aeruginosa ATCC 27853 assessed as reduction in living bacterial cell counts at 1X to 4XMIC measured within 2 hrs by time-kill assay. It is filed as functional, organism-based.
For experiment [5], the system named is Salmonella. Description: Antibacterial activity against Salmonella ATCC 12022 assessed as inhibition of bacterial growth at 0.5XMIC measured for 24 hrs by time-kill assay. It is filed as functional, organism-based.
Experiment [6] concerns Pseudomonas aeruginosa. Description: Antibacterial activity against Pseudomonas aeruginosa ATCC 27853 assessed as inhibition of bacterial growth at 0.5XMIC measured for 24 hrs by time-kill assay. The experiment is classed as functional, organism-based.
The subject of experiment [7] is Salmonella. Description: Bacteriostatic activity against Salmonella ATCC 12022 at 1X to 4XMIC measured after 2 to 24 hrs by time-kill assay. It is filed as functional, organism-based. The settings on record: time 2-24 hrs.
Experiment [8] deals with Salmonella. Description: Antibacterial activity against Salmonella ATCC 12022 assessed as reduction in living bacterial cell counts at 1X to 4XMIC measured within 2 hrs by time-kill assay. It is filed as functional, organism-based.

Values after ≈ are worked out from the molar mass of the structure shown. Active and inactive are the calls of the source.

In the case of `CC1CCc2c(sc(NC(=O)c3cc(Cl)ccc3F)c2C(=O)O)C1` (stereo unspecified), the minimal inhibitory concentration (MIC) with Salmonella [1] came out at 1.33 µM (≈ 0.489 µg/mL); in the experiment with Pseudomonas aeruginosa [2], 1 µM (≈ 0.368 µg/mL); in the experiment with Staphylococcus aureus, 2.66 µM (≈ 0.978 µg/mL); with Escherichia coli, 1.33 µM (≈ 0.489 µg/mL).

For the compound GENTAMICIN, in the experiment on Staphylococcus aureus, the MIC amounted to 1.27 µM.

For the compound `CC1CCc2c(sc(NC(=O)c3ccc(F)cc3)c2C(=O)O)C1` (stereo unspecified), the MIC was found to be 1.47 µM (≈ 0.49 µg/mL) with Salmonella [1], 0.72 µM (≈ 0.24 µg/mL) with Pseudomonas aeruginosa [2], 1.47 µM (≈ 0.49 µg/mL) in the experiment with Staphylococcus aureus and 1.47 µM (≈ 0.49 µg/mL) with Escherichia coli.

Regarding `CCC1CCc2c(sc(NC(=O)c3ccccc3Cl)c2C(=O)O)C1` (stereo unspecified), the MIC with Salmonella [1], in the experiment on Pseudomonas aeruginosa [2], in the experiment with Staphylococcus aureus and in the experiment on Escherichia coli was 1.72 µM (≈ 0.626 µg/mL) in each case.

Regarding `CCC1CCc2c(sc(NC(=O)c3cccc([N+](=O)[O-])c3F)c2C(=O)O)C1` (stereo unspecified), the MIC in the experiment on Salmonella [1] is 19.9 µM (≈ 7.82 µg/mL); in the experiment with Pseudomonas aeruginosa [2], 0.61 µM (≈ 0.239 µg/mL); in the experiment on Staphylococcus aureus, 1.25 µM (≈ 0.491 µg/mL); in the experiment on Escherichia coli, 19.9 µM (≈ 7.82 µg/mL).

In the case of `COc1ccc(C(=O)Nc2sc3c(c2C(=O)O)CCC(C)C3)cc1` (stereo unspecified), the MIC stood at 90.6 µM (≈ 31.3 µg/mL) in the experiment on Salmonella [1], 45.3 µM (≈ 15.6 µg/mL) in the experiment on Pseudomonas aeruginosa [2], 1.42 µM (≈ 0.49 µg/mL) in the experiment on Staphylococcus aureus and 1.42 µM (≈ 0.49 µg/mL) in the experiment with Escherichia coli.

In the case of `CCC1CCc2c(sc(NC(=O)c3ccc([N+](=O)[O-])cc3)c2C(=O)O)C1` (stereo unspecified), the MIC in the experiment with Salmonella [1] worked out at 1.67 µM (≈ 0.625 µg/mL); in the experiment with Pseudomonas aeruginosa [2], 1.67 µM (≈ 0.625 µg/mL); in the experiment with Staphylococcus aureus it was 6.68 µM (≈ 2.5 µg/mL); with Escherichia coli it was 6.68 µM (≈ 2.5 µg/mL).

With `CC1CCc2c(sc(NC(=O)c3ccc(F)cc3F)c2C(=O)O)C1` (stereo unspecified), the MIC in the experiment with Salmonella [1] was found to be 11.1 µM (≈ 3.9 µg/mL); in the experiment on Pseudomonas aeruginosa [2], 11.1 µM (≈ 3.9 µg/mL); in the experiment with Staphylococcus aureus, 1.4 µM (≈ 0.492 µg/mL); in the experiment with Escherichia coli, 22.2 µM (≈ 7.82 µg/mL).

On to `CC1CCc2c(sc(NC(=O)c3ccccc3I)c2C(=O)O)C1` (stereo unspecified), for which the outcome with Pseudomonas aeruginosa [3], in the experiment with Pseudomonas aeruginosa [4], in the experiment on Salmonella [7] and in the experiment with Salmonella [8] was Active. For the same compound, the MIC in the experiment with Salmonella [1] was 0.54 µM (≈ 0.238 µg/mL); with Pseudomonas aeruginosa [2], 1 µM (≈ 0.441 µg/mL); with Staphylococcus aureus, 1.11 µM (≈ 0.49 µg/mL); in the experiment on Escherichia coli, 1.11 µM (≈ 0.49 µg/mL). In addition, the outcome in the experiment with Salmonella [5] and in the experiment on Pseudomonas aeruginosa [6] was inactive.

`CCC1CCc2c(sc(NC(=O)c3ccc(F)cc3F)c2C(=O)O)C1` (stereo unspecified): the MIC in the experiment with Salmonella [1] is 1.71 µM (≈ 0.625 µg/mL); with Pseudomonas aeruginosa [2], 1.71 µM (≈ 0.625 µg/mL); in the experiment with Staphylococcus aureus it was 3.42 µM (≈ 1.25 µg/mL); with Escherichia coli, 1.71 µM (≈ 0.625 µg/mL).

On to `Cc1c(C(=O)Nc2sc3c(c2C(=O)O)CCC(C)C3)cccc1[N+](=O)[O-]` (stereo unspecified), for which the MIC in the experiment on Salmonella [1] is 1.31 µM (≈ 0.49 µg/mL); in the experiment with Pseudomonas aeruginosa [2] it was 1.31 µM (≈ 0.49 µg/mL); in the experiment with Staphylococcus aureus, 83.6 µM (≈ 31.3 µg/mL); in the experiment on Escherichia coli, 0.64 µM (≈ 0.24 µg/mL).

Consider `CCC1CCc2c(sc(NC(=O)c3cc([N+](=O)[O-])cc([N+](=O)[O-])c3)c2C(=O)O)C1` (stereo unspecified), for which the MIC in the experiment on Salmonella [1] came to 1.49 µM (≈ 0.625 µg/mL); in the experiment on Pseudomonas aeruginosa [2] it was 1.49 µM (≈ 0.625 µg/mL); with Staphylococcus aureus, 2.98 µM (≈ 1.25 µg/mL); in the experiment with Escherichia coli, 1.49 µM (≈ 0.625 µg/mL).

Take `CCC1CCc2c(sc(NC(=O)c3ccc(C)cc3C)c2C(=O)O)C1` (stereo unspecified): the MIC in the experiment with Salmonella [1] turned out to be 1.75 µM (≈ 0.626 µg/mL); in the experiment with Pseudomonas aeruginosa [2] it was 1.75 µM (≈ 0.626 µg/mL); in the experiment with Staphylococcus aureus, 3.5 µM (≈ 1.25 µg/mL); in the experiment on Escherichia coli it was 3.5 µM (≈ 1.25 µg/mL).

In the case of `CCC1CCc2c(sc(NC(=O)c3ccc(F)cc3)c2C(=O)O)C1` (stereo unspecified), the MIC with Salmonella [1] stood at 7.19 µM (≈ 2.5 µg/mL); in the experiment on Pseudomonas aeruginosa [2] it was 7.19 µM (≈ 2.5 µg/mL); in the experiment with Staphylococcus aureus, 1.8 µM (≈ 0.625 µg/mL); in the experiment on Escherichia coli it was 1.8 µM (≈ 0.625 µg/mL).

In the case of `CC1CCc2c(sc(NC(=O)c3c(F)cccc3F)c2C(=O)O)C1` (stereo unspecified), the MIC in the experiment on Salmonella [1] stood at 1.4 µM (≈ 0.492 µg/mL); in the experiment on Pseudomonas aeruginosa [2], 1.4 µM (≈ 0.492 µg/mL); in the experiment with Staphylococcus aureus, 1.4 µM (≈ 0.492 µg/mL); in the experiment with Escherichia coli it was 11.1 µM (≈ 3.9 µg/mL).

`O=C(Nc1sc2c(c1C(=O)O)CCCC2)c1ccc(Cl)cc1`: the MIC in the experiment on Salmonella [1], in the experiment on Pseudomonas aeruginosa [2], with Staphylococcus aureus and in the experiment with Escherichia coli was 1.46 µM (≈ 0.49 µg/mL) in each case.

Consider `CC1CCc2c(sc(NC(=O)c3ccccc3)c2C(=O)O)C1` (stereo unspecified), for which the MIC in the experiment with Salmonella [1] was determined as 1.56 µM (≈ 0.492 µg/mL); in the experiment on Pseudomonas aeruginosa [2], 1.56 µM (≈ 0.492 µg/mL); in the experiment on Staphylococcus aureus, 99.2 µM (≈ 31.3 µg/mL); with Escherichia coli, 1.56 µM (≈ 0.492 µg/mL).

Turning to `O=C(O)c1cn(C2CC2)c2cc(N3CCNCC3)c(F)cc2c1=O` [CIPROFLOXACIN], the MIC in the experiment on Salmonella [1] worked out at 2.54 µM (≈ 0.842 µg/mL); with Pseudomonas aeruginosa [2], 10.1 µM (≈ 3.35 µg/mL); in the experiment with Escherichia coli it was 1.27 µM (≈ 0.421 µg/mL).

For the compound `CCC1CCc2c(sc(NC(=O)c3ccc(Cl)cc3)c2C(=O)O)C1` (stereo unspecified), the MIC was found to be 1.72 µM (≈ 0.626 µg/mL) in the experiment with Salmonella [1], 3.44 µM (≈ 1.25 µg/mL) in the experiment on Pseudomonas aeruginosa [2], 3.44 µM (≈ 1.25 µg/mL) in the experiment on Staphylococcus aureus and 3.44 µM (≈ 1.25 µg/mL) in the experiment on Escherichia coli.

As for `Cc1ccc(C(=O)Nc2sc3c(c2C(=O)O)CCC(C)C3)c(C)c1` (stereo unspecified), the MIC amounted to 1.43 µM (≈ 0.491 µg/mL) in the experiment on Salmonella [1], 1.43 µM (≈ 0.491 µg/mL) in the experiment on Pseudomonas aeruginosa [2], 1.43 µM (≈ 0.491 µg/mL) in the experiment with Staphylococcus aureus and 5.69 µM (≈ 1.95 µg/mL) with Escherichia coli.

With `CCC1CCc2c(sc(NC(=O)c3ccccc3)c2C(=O)O)C1` (stereo unspecified), the MIC in the experiment on Salmonella [1] amounted to 0.73 µM (≈ 0.24 µg/mL); with Pseudomonas aeruginosa [2] it was 0.73 µM (≈ 0.24 µg/mL); with Staphylococcus aureus, 11.8 µM (≈ 3.9 µg/mL); with Escherichia coli it was 1.49 µM (≈ 0.491 µg/mL).
